In ChEMBL document CHEMBL2021925, “In vitro antimycoplasmal activity of Citrus bergamia essential oil and its major components” (2012):

Columns and labels:
Mycoplasma fermentans = assay: Antimycoplasmal activity against Mycoplasma fermentans Pg18 after 24 to 48 hrs by broth microdilution method; type: functional, Mycoplasmopsis fermentans
Summary of the method: (§1)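 Strains were grown in SP-4 broth and stored frozen at -80 C until testing. Broth microdilution with agent concentrations expressed as % v/v. MIC was the lowest concentration preventing the broth colour change when the growth-control tube changed: pH falling from 7.5 to 7.0 for M. fermentans, rising from 6.0 to 6.5 for M. hominis. Incubation was 24–48 h. Each strain was tested six times, plus six more times on different days. Growth and sterility controls were included.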

Metamycoplasma hominis = assay: Antimycoplasmal activity against Mycoplasma hominis PG21 after 24 to 48 hrs by broth microdilution method; type: functional; summary of the method: as §1
[1] = test system: Mycoplasmoides pneumoniae; assay: Antimycoplasmal activity against Mycoplasma pneumoniae M129 after 3 to 5 days by broth microdilution method

MIC90 (Mycoplasma fermentans) [%v/v]	MIC50 (Metamycoplasma hominis) [%v/v]	MIC90 (Metamycoplasma hominis) [%v/v]	MIC90 [1] [%v/v]	SMILES
0.12	0.015	0.015	0.015	C=CC(C)(CCC=C(C)C)OC(C)=O (configuration not stated) [LINALYL ACETATE]
1	4	8	0.03	C=C(C)[C@H]1CC=C(C)CC1 [D-LIMONENE]
0.06	1	1	0.015	C=CC(C)(O)CCC=C(C)C (configuration not stated) [LINALOOL]
